Data: ChEMBL document CHEMBL4359913, “Identification and characterization of benzo[d]oxazol-2(3H)-one derivatives as the first potent and selective small-molecule inhibitors of chromodomain protein CDYL” (Eur J Med Chem, 2019)
Active and inactive are the calls of the source. The rule behind the calls is not given here. Where a SMILES comes first, the peptide text is derived from it. [ ]: non-standard residue; d: D form. The star is where a group is joined. Benzoyl(4-tBu) = CC(C)(C)c1ccc(C(=O)*)cc1; Lys(Et2) = CCN(CC)CCCC[C@H](N)C(=O)O

Assays:
HEK-293T = test: Cytotoxicity against human HEK293T cells assessed as reduction in cell viability incubated for 24 hrs by CCK8 assay
[1] = target: T1, Chromodomain Y-like protein (Homo sapiens, UniProt Q9Y232); test: Binding affinity to recombinant human N-terminal GST-tagged CDYL (1 to 60 residues) expressed in Escherichia coli […] by SPR analysis
T1 sequence (Q9Y232 whole entry): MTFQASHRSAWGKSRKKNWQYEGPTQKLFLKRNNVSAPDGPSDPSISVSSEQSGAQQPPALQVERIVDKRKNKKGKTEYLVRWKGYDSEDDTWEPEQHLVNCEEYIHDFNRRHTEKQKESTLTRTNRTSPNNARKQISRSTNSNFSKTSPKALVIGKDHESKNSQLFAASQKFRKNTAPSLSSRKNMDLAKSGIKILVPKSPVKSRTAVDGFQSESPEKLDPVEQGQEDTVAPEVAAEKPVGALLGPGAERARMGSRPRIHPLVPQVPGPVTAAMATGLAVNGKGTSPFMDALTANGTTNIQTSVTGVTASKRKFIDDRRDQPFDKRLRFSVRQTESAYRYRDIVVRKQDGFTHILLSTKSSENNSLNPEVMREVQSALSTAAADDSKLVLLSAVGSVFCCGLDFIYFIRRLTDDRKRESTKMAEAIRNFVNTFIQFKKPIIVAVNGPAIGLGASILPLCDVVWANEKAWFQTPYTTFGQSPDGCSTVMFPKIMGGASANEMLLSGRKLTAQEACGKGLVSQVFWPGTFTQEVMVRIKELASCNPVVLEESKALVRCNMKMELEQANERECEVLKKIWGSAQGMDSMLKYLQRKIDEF
Outline: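 GST-tagged chromodomain expressed in E. coli BL21 with 0.2 mM IPTG at 28 °C for 6 h. Purified on GSTrap, tag removed with PreScission protease. Amine-coupled to CM5 chip at pH 4.0–4.5 (5000–10000 RU). Compound run as a 1.5- or 2-fold series from 100 µM in PBSP with 5% DMSO, 25 °C, 30 µL/min, 60 s association and 60 s dissociation.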

SH-SY5Y = test: Cytotoxicity against human SH-SY5Y cells assessed as reduction in cell viability incubated for 24 hrs by CCK8 assay
[2] = target: T2, Chromobox protein homolog 7 (Homo sapiens, UniProt O95931); test: Binding affinity to recombinant human N-terminal GST-tagged CBX7 (1 to 62 residues) expressed in Escherichia coli […] by SPR analysis
T2 sequence (O95931 whole entry): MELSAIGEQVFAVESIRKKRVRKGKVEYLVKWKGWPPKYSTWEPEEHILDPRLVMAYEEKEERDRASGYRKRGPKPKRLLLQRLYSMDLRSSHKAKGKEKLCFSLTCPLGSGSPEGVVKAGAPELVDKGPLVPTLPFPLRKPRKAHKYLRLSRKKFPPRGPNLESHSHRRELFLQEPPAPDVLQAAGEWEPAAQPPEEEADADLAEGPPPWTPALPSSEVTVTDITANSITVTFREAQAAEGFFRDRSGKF
Outline: (§1)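 Chromodomain expressed with N-terminal GST tag in E. coli BL21 (IPTG 0.2 mM at OD600 0.6–0.8, 28 C for 6 h), GSTrap purified, tag cleaved by PreScission protease, amine-coupled to CM5 chip at pH 4.0–4.5 (5000–10000 RU). […] Mean ± SD of at least two replicates, each in duplicate.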

[3] = target: T3, Chromodomain Y-like protein (Homo sapiens) (UniProt Q9Y232); test: Inhibition of CDYL in human SH-SY5Y cells assessed as increase in MYT1 mRNA expression incubated for 24 hrs by RT-qPCR analysis; type: cell-based
T3 sequence (whole entry): T1 sequence (Q9Y232 whole entry)
Outline: (§2)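 SH-SY5Y or HEK-293T cells grown in DMEM with 10% FBS and treated with compound for 24 h. mRNA quantified by SYBR green RT-qPCR after DNase treatment, 2^-ΔΔCt method with GAPDH as reference, relative to DMSO. Mean ± S.E.M. of triplicate experiments, Student's t-test.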

[4] = target: T3, Chromodomain Y-like protein (Homo sapiens); test: Inhibition of CDYL in human SH-SY5Y cells assessed as MYT1 mRNA expression at 50 to 200 uM incubated for 24 hrs by RT-qPCR analysis; type: cell-based; outline: as §2
[5] = target: T3, Chromodomain Y-like protein (Homo sapiens); test: Inhibition of CDYL in human HEK293T cells assessed as increase in BDNF mRNA expression at 50 to 200 uM incubated for 24 hrs by RT-qPCR analysis; type: cell-based; outline: as §2
[6] = target: T3, Chromodomain Y-like protein (Homo sapiens); test: Inhibition of CDYL in human HEK293T cells assessed as increase in MYT1 mRNA expression at 50 to 200 uM incubated for 24 hrs by RT-qPCR analysis; type: cell-based; outline: as §2
[7] = target: T3, Chromodomain Y-like protein (Homo sapiens); test: Inhibition of CDYL in human HEK293T cells assessed as increase in VGF mRNA expression at 50 to 200 uM incubated for 24 hrs by RT-qPCR analysis; type: cell-based; outline: as §2
[8] = target: T3, Chromodomain Y-like protein (Homo sapiens); test: Inhibition of CDYL in human SH-SY5Y cells assessed as VGF mRNA expression at 50 to 200 uM incubated for 24 hrs by RT-qPCR analysis; type: cell-based; outline: as §2
[9] = target: T3, Chromodomain Y-like protein (Homo sapiens); test: Inhibition of CDYL in human SH-SY5Y cells assessed as BDNF mRNA expression at 50 to 200 uM incubated for 24 hrs by RT-qPCR analysis; type: cell-based; outline: as §2
[10] = target: T4, Testis-specific chromodomain protein Y 1 (Homo sapiens, UniProt Q9Y6F8); test: Binding affinity to recombinant human N-terminal GST-tagged CDY1 (1 to 65 residues) expressed in Escherichia coli […] by SPR analysis; outline: as §1
T4 sequence (Q9Y6F8 whole entry): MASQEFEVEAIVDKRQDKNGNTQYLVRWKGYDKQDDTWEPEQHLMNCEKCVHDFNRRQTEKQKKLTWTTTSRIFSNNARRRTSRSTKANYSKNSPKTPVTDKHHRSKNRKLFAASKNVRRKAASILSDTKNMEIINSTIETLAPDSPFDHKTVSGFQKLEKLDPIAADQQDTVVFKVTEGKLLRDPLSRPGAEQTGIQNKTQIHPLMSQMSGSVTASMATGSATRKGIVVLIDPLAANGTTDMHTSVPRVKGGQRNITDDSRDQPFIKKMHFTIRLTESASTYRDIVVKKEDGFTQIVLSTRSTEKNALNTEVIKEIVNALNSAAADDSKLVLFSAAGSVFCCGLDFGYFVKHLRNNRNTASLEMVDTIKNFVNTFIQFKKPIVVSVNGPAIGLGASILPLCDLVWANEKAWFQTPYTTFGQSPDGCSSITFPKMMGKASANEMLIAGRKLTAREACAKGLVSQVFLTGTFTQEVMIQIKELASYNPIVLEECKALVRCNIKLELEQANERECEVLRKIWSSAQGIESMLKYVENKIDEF

[11] = target: T3, Chromodomain Y-like protein (Homo sapiens); test: Inhibition of CDYL in human SH-SY5Y cells assessed as increase in BDNF mRNA expression incubated for 24 hrs by RT-qPCR analysis; type: cell-based; outline: as §2
[12] = target: T3, Chromodomain Y-like protein (Homo sapiens); test: Inhibition of CDYL in human SH-SY5Y cells assessed as increase in VGF mRNA expression incubated for 24 hrs by RT-qPCR analysis; type: cell-based; outline: as §2
[13] = target: T3, Chromodomain Y-like protein (Homo sapiens); test: Inhibition of CDYL in human SH-SY5Y cells assessed as increase in MYT1 mRNA expression at 100 uM incubated for 24 hrs by RT-qPCR analysis; type: cell-based
Outline: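 SH-SY5Y cells exposed to 100 µM compound for 24 h. MYT1 mRNA measured by RT-qPCR: DNase treatment, SYBR green, 2^-ΔΔCt with GAPDH as internal control. Mean ± S.E.M. of triplicate experiments.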

[14] = target: T3, Chromodomain Y-like protein (Homo sapiens); test: Effect on CDYL-mediated MYT1 mRNA expression in human SH-SY5Y cells up to 200 uM incubated for 24 hrs by RT-qPCR analysis; type: cell-based
[15] = target: T3, Chromodomain Y-like protein (Homo sapiens); test: Effect on CDYL-mediated MYT1 mRNA expression in human HEK293T cells up to 200 uM incubated for 24 hrs by RT-qPCR analysis; type: cell-based

Row | Structure (SMILES) | Kd [1] | Kd [2] | Kd [10] | also measured
1 | COc1cccc(C(=O)CC2(O)C(=O)Nc3ccc(Cl)cc32)c1 (racemic) | 4.9 µM | 84.4 µM |  | IC50 (HEK-293T): 56.1 µM; IC50 (SH-SY5Y): 68.1 µM; Activity [3]: Dose-dependent effect
2 | COc1ccc2oc(=O)n(CC(=O)N3CCC(N4CCCC4)CC3)c2c1 | 12.5 µM | 8.2 µM |  | Activity [4]: inactive; Activity [5]: inactive; Activity [6]: inactive; Activity [7]: inactive; Activity [8]: inactive; Activity [9]: inactive
3 | COc1cccc(C(=O)/C=C2\C(=O)Nc3ccc(Cl)cc32)c1 | 15.4 µM |  | 10.3 µM | IC50 (HEK-293T): 16.6 µM; IC50 (SH-SY5Y): 21.5 µM
4 | O=C(Cn1c(=O)oc2cc(Br)ccc21)c1ccc2ccccc2c1 | 29 µM | 29.7 µM | 1.7 µM | 
5 | COc1ccc2oc(=O)n(CC(=O)c3ccc(N(C)C)cc3)c2c1 | 15.5 µM | 6.1 µM | 2.7 µM | 
6 | O=C(Cn1c(=O)oc2ccccc21)c1cccc2ccccc12 | 3 µM | 29.9 µM | 6.5 µM | 
7 | CC(C)N1C(=O)C(O)(CC(=O)c2ccco2)c2ccccc21 (stereo not drawn) | 13.1 µM | 41.1 µM | 61.6 µM | 
8 | O=C(Cn1c(=O)oc2ccccc21)c1ccc2ccccc2c1 | 2.6 µM | 14.2 µM | 41.7 µM | Activity [5]: Active; Activity [11]: Dose-dependent effect; Activity [6]: Active; Activity [7]: Active; Activity [3]: Dose-dependent effect; Activity [12]: Dose-dependent effect
9 | CCCN1C(=O)C(O)(CC(=O)c2ccc3c(c2)CCCC3)c2ccccc21 (stereo not drawn) | 50.5 µM | 7.2 µM | 89.5 µM | 
10 | O=C(Cn1c(=O)sc2cc([N+](=O)[O-])ccc21)c1c[nH]c2ccccc12 | 71.7 µM | 8.8 µM | 14.4 µM | 
11 | O=C(Cn1c(=O)oc2ccccc21)N1CCC(N2CCCCC2)CC1 | 11.8 µM | 13.5 µM | 51.1 µM | 
12 | COc1ccc2oc(=O)n(CC(=O)c3ccc4ccccc4c3)c2c1 | 1.5 µM | 59.5 µM | 1.5 µM | 
13 | CCCCN1C(=O)C(O)(CC(=O)c2cccc(OC)c2)c2ccccc21 (stereo not drawn) | 100 µM | 8.8 µM | 17.2 µM | 
14 | COc1ccc2oc(=O)n(CC(=O)c3c[nH]c4ccccc34)c2c1 | 7.2 µM | 20.3 µM | 36.4 µM | 
15 | CCc1ccc(C(=O)CC2(O)C(=O)Nc3ccc(Cl)cc32)cc1 (stereo not drawn) | 55.6 µM | 12.1 µM | 33.5 µM | Activity [13]: Active
16 | CCN(CC)CCCC[C@H](NC(=O)[C@H](CC(C)C)NC(=O)[C@H](C)NC(=O)[C@H](Cc1ccccc1)NC(=O)c1ccc(C(C)(C)C)cc1)C(=O)N[C@@H](CO)C(=O)OC ({Benzoyl(4-tBu)}-FAL[Lys(Et2)]S-OMe) | 5.6 µM |  |  | Activity [14]: inactive; Activity [15]: inactive
17 | O=C(Cn1c(=O)oc2ccccc21)c1c[nH]c2ccccc12 | 1.9 µM | 9.3 µM | 21 µM | 
18 | COc1cccc(NC(=O)Cn2c(=O)oc3ccccc32)c1 | 7.3 µM | 14.8 µM | 1 µM | 
19 | CN1C(=O)C(O)(CC(=O)c2ccc3ccccc3c2)c2ccccc21 (stereo not drawn) | 19.4 µM | 5.1 µM | 28.9 µM | 
20 | N#Cc1ccc2oc(=O)n(CC(=O)c3c[nH]c4ccccc34)c2c1 | 96.7 µM | 46.9 µM | 4.6 µM | 
21 | COc1cccc(C(=O)CC2C(=O)Nc3ccc(Cl)cc32)c1 (racemic) | 1.2 µM |  | > 200 µM | IC50 (HEK-293T): 36.9 µM; IC50 (SH-SY5Y): 43.4 µM
22 | COc1cccc(C(=O)CN2C(=O)COc3ccccc32)c1 | 13 µM | 53 µM | 11.3 µM | 
23 | COc1cccc(C(=O)Cn2c(=O)[nH]c3ccc(Cl)cc32)c1 | 14.8 µM | 28.9 µM | 70.4 µM | IC50 (HEK-293T): > 200 µM; IC50 (SH-SY5Y): > 200 µM
24 | COc1cccc(C(=O)Cn2c(=O)oc3ccc(OC)cc32)c1 | 7.7 µM | 17.2 µM | 15.6 µM | 
25 | COc1ccc(C(=O)Cn2c(=O)oc3ccccc32)cc1OC | 14.6 µM | 48.5 µM | 23.8 µM | 
